# This is a sample that favours compounds with a hit; in the whole collection about 1.4% have one here.
# CTSL1 counter: cathepsin L1 inhibition, PFM18AAP counter-screen; hit rate 0.49% among 300,000; recombinant F. hepatica cathepsin L1, Z-Leu-Arg-MCA fluorescence; inhibition, % at 5.96 µM;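 active means inhibition above the mean of all tested compounds plus 3 SD, set per screening campaign, cut at about 17% in these data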;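 further: 0% = plate median of test compound wells and 100% = 1 µM Z-Phe-Ala-diazomethylketone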
# TDP2 inh: blocks human TDP2 phosphodiesterase activity; O95551; recombinant TDP2, T5PNP hydrolysis, p-nitrophenol absorbance 415 nm; inhibition, % at 12.8 µM; hit rate 0.34% among 370,000;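 active means inhibition above the mean of all tested compounds plus 3 SD, set per campaign, cut at about 25% in these data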;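 further: 0% = DMSO with enzyme and 100% = buffer with substrate but no TDP2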
# Target sequence (O95551 whole entry, looked up): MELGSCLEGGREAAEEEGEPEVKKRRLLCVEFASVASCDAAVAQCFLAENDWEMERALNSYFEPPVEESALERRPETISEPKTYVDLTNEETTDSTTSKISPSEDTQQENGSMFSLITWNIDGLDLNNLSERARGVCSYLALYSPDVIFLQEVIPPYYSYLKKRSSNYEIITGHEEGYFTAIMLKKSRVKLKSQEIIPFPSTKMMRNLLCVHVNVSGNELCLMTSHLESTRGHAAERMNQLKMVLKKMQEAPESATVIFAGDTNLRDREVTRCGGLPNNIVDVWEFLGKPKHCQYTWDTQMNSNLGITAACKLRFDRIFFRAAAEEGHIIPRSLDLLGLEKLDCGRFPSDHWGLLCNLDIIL
#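 Evaluation: % inhibition relative to enzyme-containing and enzyme-free wells. Material: recombinant human TDP2. Benchmarks: enzyme-free and DMSO wells. Timing: enzyme reaction with compound for 2 h at 37 °C. Compound dosing: 12.8 µM only. Measured by: p-Nitrophenol epi absorbance. Reagent: T5PNP substrate at 5 mM, a TopII-DNA adduct mimic. Replication: single well per compound.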
# PAD4 FP inh: blocks human protein arginine deiminase 4 | recombinant PAD4, RCA probe fluorescence polarization | inhibition, % at 6.36 µM | hit rate 0.41% among 330,000 | AID 485272;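 active means percent inhibition above a cutoff equal to the mean of all tested compounds plus 3 SD, cut at about 15% in these data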;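 further: 0% = PAD4 with RCA probe and DMSO and 100% = probe without PAD4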
# GSTO1 counter: counter-screen for RBBP9 inhibitors: inhibitors of human GSTO1; AID 1974; hit rate 1.1% among 300,000; P78417; recombinant GSTO1, activity-based probe fluorescence polarization; inhibition, % at 5.96 µM;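 active means inhibition above the campaign mean inhibition plus 3 SD, cut at about 35% in these data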;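 further: 0% = GSTO1-1 with DMSO and 100% = wells lacking GSTO1-1 enzyme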
# Target sequence (P78417 whole entry, looked up): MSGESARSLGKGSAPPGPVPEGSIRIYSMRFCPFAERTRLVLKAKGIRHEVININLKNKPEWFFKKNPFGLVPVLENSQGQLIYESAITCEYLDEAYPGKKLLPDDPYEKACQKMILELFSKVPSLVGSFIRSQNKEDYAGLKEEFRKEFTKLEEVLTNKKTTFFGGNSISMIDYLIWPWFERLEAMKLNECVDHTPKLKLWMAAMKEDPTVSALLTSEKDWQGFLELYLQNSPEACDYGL
# GSTO1 confirm: GSTO1 (human) inhibition, confirmation. shares compounds with GSTO1 counter. recombinant GSTO1, probe fluorescence polarization. inhibition, % at 5.96 µM. hit rate 54% among 2,400. AID 2176;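 active means inhibition above the primary screen's cutoff, its mean inhibition plus 3 SD, cut at about 35% in these data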;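 further: loss of polarization as inhibitors block binding of rhodamine sulfonate ester activity probe; 0% = GSTO1 with DMSO and 100% = wells lacking GSTO1 enzyme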
# Numbers without * were called inactive; . = no result given.
SMILES,CTSL1 counter,TDP2 inh,PAD4 FP inh,GSTO1 counter,GSTO1 confirm
CCN(CC)P(=O)(Nc1ccc(Br)cc1)c1c(C)nn(CCC#N)c1NC(=O)c1ccc(Cl)cc1 (stereo unspecified),1.2,-2.3,-4.3,47.3*,22.7
CC1(C)CC(=O)C(C=NCCc2ccc(S(N)(=O)=O)cc2)=C(O)C1,-1.2,-1.8,-2.7,40.6*,5.1
Cc1ccc(C2CC(c3cccs3)=NN2C(=O)CCl)cc1 (stereo unspecified),52.2*,4.1,7.0,87.4*,96.5*
O=c1c2c([N+](=O)[O-])cc([N+](=O)[O-])cc2sn1-c1ccc(Br)cc1,5.1,.,-9.7,37.7*,32.5
COc1cc(NS(=O)(=O)c2ccc(C)cc2)c2ncccc2c1,-1.8,-2.0,-4.5,28.8,.
O=C(CCl)Nc1cc(-c2ccccc2)nn1-c1ccccc1,68.1*,5.3,-5.3,64.7*,88.6*
Cc1ccc(C(=O)Oc2oc(-c3ccccc3)nc2C=Nc2ccc(N(C)C)cc2)cc1,9.5,2.2,-1.3,3.7,.
CCC(=O)NC(c1cccs1)c1cc([N+](=O)[O-])c2cccnc2c1O (stereo unspecified),0.1,-1.5,0.2,-2.4,.
N#CC(=C=[N-])c1nc2ccccc2nc1-[n+]1ccccc1,0.2,3.7,-4.3,64.0*,36.5*
Cc1cccc(C)c1NC(=S)NCCc1ccc(O)c(O)c1,8.3,-10.2,-1.3,37.7*,6.9
CCCCn1c(N)c(N(CCOC)C(=O)C(C)N2C(=O)c3ccccc3C2=O)c(=O)[nH]c1=O (stereo unspecified),-0.4,0.3,1.1,66.8*,8.8
CC1CN(Cc2c(O)ccc3c(=O)c(-c4ccccc4)coc23)CC(C)O1 (stereo unspecified),-3.0,2.5,0.4,6.5,.
COc1ccc(CN2C[C@@]3(O)CC[C@@H](O)[C@@H](OC)[C@@H]3[C@@]2(C)[C@H](O)CC=C(C)C)cc1,.,9.4,.,.,.
Cc1cc(SCC2=NNC(=O)C2)c(Cl)cc1Cl,2.7,-10.9,-4.7,25.5,.
CN(C)c1ccc(O)c2c1CC1CC3C(N(C)C)C(=O)C(C(N)=O)=C(O)[C@@]3(O)C(=O)C1=C2O (stereo partly specified),3.6,-5.8,-3.0,48.0*,20.0
Cc1ccc(-c2nnc(SCC(=O)Nc3ccc(Oc4ccccc4)cc3)n2-c2ccc(Cl)cc2)cc1,.,2.1,.,.,.
CC(C)Cn1c(N)c(C(=O)COC(=O)/C=C/c2cccs2)c(=O)n(C)c1=O,0.4,13.2,-2.9,-3.3,.
Cc1ccccc1CN1CCCCC(NC(=O)Cc2cccs2)C1=O (stereo unspecified),.,-0.1,.,.,.
Oc1ccccc1Oc1ncc(Br)c(Cl)n1,7.7,24.4,-0.6,48.8*,3.9
CNC(=O)COC(=O)c1cc(-c2ccco2)nc2ccccc12,-2.5,2.0,4.5,39.7*,8.9
Cn1c(C(=O)N2CCCC2)cc2c(=O)n(C)c3ccccc3c21,.,-0.5,.,.,.
CCOC(=O)CC(NC(=O)C(CC)c1ccccc1)c1ccccc1Cl (stereo unspecified),3.1,0.2,-1.0,-0.4,.
O=c1oc2cc(O)ccc2c2oc3cc(O)ccc3c12,2.4,5.7,-4.7,39.0*,49.0*
CC1CCCC(NC(=O)COC(=O)c2ccccc2[N+](=O)[O-])C1C (stereo unspecified),4.0,-2.9,-3.3,-2.5,.
CC(C)C1=CC2=CCC3C(C)(C(=O)O)CCCC3(C)C2CC1 (stereo unspecified) (tested in a mixture with another compound),7.0,.,6.2,38.8*,34.5
SMILES,CTSL1 counter,TDP2 inh,PAD4 FP inh,GSTO1 counter,GSTO1 confirm
Cc1cccc(NC2=C(NC(=O)c3ccccc3)C(=O)c3ccccc3C2=O)c1,1.5,-0.6,-11.4,55.9*,37.6*
Oc1cc(O)c2c(c1)O[C@H](c1ccc(O)c(O)c1)[C@H](O)C2,-0.1,2.0,-1.6,39.6*,6.6
Cc1cc[n+](-c2nc3ccccc3nc2C(=C=[N-])C#N)cc1,4.5,-1.2,-26.6,47.4*,34.8
O=[N+]([O-])c1ccc2nc(CNc3nc(N4CCOCC4)nc4c3ncn4-c3ccsc3)[nH]c2c1,.,7.0,.,.,.
Nc1cccc2nc3ccccc3cc12,-0.3,.,-5.0,4.5,.
COC(=O)[C@]12C[C@H](CC(=O)N3CCN(C(=O)C4CC4)CC3)C(=O)N(Cc3ccco3)C1=C[C@H](C(C)C)O[C@@H]2C1CC1,.,-0.4,.,.,.
Cc1[nH]n(-c2ccccc2)c(=O)c1N=Nc1c(O)cc(S(=O)(=O)N(C)C)c2ccccc12,4.1,4.8,-7.7,46.9*,70.8*
CCN(CC)S(=O)(=O)c1cccc(C(=O)N/N=C/c2ccc(O)c(O)c2O)c1,-2.5,-6.4,-0.6,63.1*,20.1
Cc1cc[n+](-c2nc3ccccc3nc2[N-]S(=O)(=O)c2ccccc2)cc1,1.7,-0.6,-6.0,3.5,.
O=C1CC(O)(C(F)F)Oc2ccc3ccccc3c21 (stereo unspecified),0.2,7.5,-0.4,51.0*,44.0*
CCCC/C=C1/[C@@H](c2ccc(Cl)cc2)N(Cc2ccc3c(c2)OCO3)C2=N[C@@H](c3ccccc3)CC(=O)N21,.,0.9,.,.,.
CCOc1cccc(CNc2ccc(O)cc2)c1OCc1ccc(Cl)cc1Cl,3.4,-2.8,-3.3,78.1*,9.6
COC(=O)C1(C)Cc2cc(OC(C)=O)c(OC(C)=O)cc2N1 (stereo unspecified),-3.6,.,-9.9,66.1*,23.6
COc1ccc(C(=O)CSc2nc3c(c(=O)n(C)c(=O)n3C)n2C)cc1,6.5,.,4.6,-0.2,.
O=C1CCC[C@H]2C[C@H](NCc3ccc(Cl)c(Cl)c3)CC[C@]23CCCN13,.,-0.3,.,.,.
COC(=O)c1ccccc1NC(=O)C1CCN(S(=O)(=O)c2cc(C)ccc2OC)CC1,-13.2,-2.9,-5.1,73.8*,1.3
Cc1ccccc1CS(=O)(=O)Cc1ccc(C(=O)Nc2ccc(F)cc2F)o1,.,-4.9,.,.,.
Oc1ccc(/C=N\Nc2cc(N3CCOCC3)nc(N3CCOCC3)n2)c(O)c1,0.1,-10.1,-1.6,26.3,.
Cc1ccc(C(=O)N/N=C/c2ccc(-c3cccc(Cl)c3)o2)cn1,3.5,-7.5,-3.8,-7.0,.
Cc1ccc(C(=O)c2coc3cc([N+](=O)[O-])c(O)c([N+](=O)[O-])c23)cc1,-0.9,7.1,1.3,37.6*,19.2
Cc1csc(Cn2c(CN(C)C)nc3ccccc3c2=O)n1,7.0,5.2,-1.6,42.8*,4.1
CCOc1cc(/C=C2\C(=O)N(CCc3ccc(OC)c(OC)c3)C(C)=C2C(=O)OC)ccc1O,-2.9,11.6,-11.5,43.3*,-1.6
COC(=O)c1ccc(-n2c(C)cc(/C=N/Nc3nc(C)cc(=O)[nH]3)c2C)cc1,-0.6,-14.1,2.1,13.6,.
O=C(CCl)NNC(=O)c1c(O)c2ccccc2[nH]c1=O,-3.1,-11.7,1.3,88.7*,96.9*

# High-throughput results deposited in PubChem by The Scripps Research Institute Molecular Screening Center.
